Experimental data published in ChEMBL document CHEMBL1138617, “Synthesis of potent antitumor and antiviral benzofuran derivatives” (Bioorg Med Chem Lett, 2009).
Counter-ions that a name gives are not always drawn.

Experiments:
SK-OV-3 = test: Cytotoxicity against human SKOV3 cells by MTT assay; assay type: functional, cell-based
[1] = Cytotoxicity against human hepatocytes by MTT assay; assay type: cell-based, Hepatocyte
NCI-H460 = test: Cytotoxicity against human NCI-H460 cells by MTT assay; assay type: functional, cell-based
U-937 = test: Cytotoxicity against human U937 cells by MTT assay; assay type: functional, cell-based
Summary of the method: (§1)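 Growth inhibition by MTT assay (Mosmann method) on human cancer cell lines and on normal human fetal lung fibroblast WI 38 cells.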

HL-60 = test: Cytotoxicity against human HL60 cells by MTT assay; assay type: functional, cell-based; summary of the method: as §1
K562 = test: Cytotoxicity against human K562 cells by MTT assay; assay type: functional, cell-based; summary of the method: as §1
[2] = test system: Human immunodeficiency virus; test: Antiviral activity against HIV infected in human CEM-SS cells assessed as inhibition of virus induced cell killing by XTT assay; assay type: functional, organism-based; conditions: Human immunodeficiency virus 1, CEM-SS
Summary of the method: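 Microtiter anti-HIV assay in CEM-SS cells or fresh human PBMCs, measuring inhibition of HIV-induced cell killing or HIV replication. Read-out is XTT tetrazolium reduction to formazan by viable cells.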

[3] = Therapeutic index, ratio of toxic dose of drug for 50% of the population TD50 to minimum effective dose ED50 of the population; conditions: read-out: Ratio TD50/ED50
SK-MEL-28 = test: Cytotoxicity against human SK-MEL-28 cells by MTT assay; assay type: functional, cell-based; summary of the method: as §1
Hepacivirus hominis = test: (§2) Inhibition of HCV NS3/4A protease activity after 48 hrs by RT-PCR
[4] = as §2; design: species or system Hepacivirus hominis
GOTO = test: Cytotoxicity against human GOTO cells by MTT assay; assay type: functional, cell-based; summary of the method: as §1
[5] = Cytotoxicity against human RKOp27 cells by MTT assay; assay type: functional, cell-based
[6] = Cytotoxicity against human WI38 cells by MTT assay; assay type: cell-based; conditions: WI-38; summary of the method: as §1
[7] = biological target: Human immunodeficiency virus type 1 reverse transcriptase (Human immunodeficiency virus 1, UniProt Q72547); test: Inhibition of recombinant HIV1 reverse transcriptase in cell free Quan-T-RT by scintillation proximity assay
HCV NS3-4A protease = test: Therapeutic index, ratio of CC50 for human hepatocytes to IC50 for HCV NS3-4A protease; assay type: cell-based, Hepatocyte; conditions: read-out: Ratio CC50/IC50
G-361 = test: Cytotoxicity against human G361 cells by MTT assay; assay type: functional, cell-based; summary of the method: as §1
SF-268 = test: Cytotoxicity against human SF268 cells by MTT assay; assay type: functional, cell-based
NB1 = test: Cytotoxicity against human NB-1 cells by MTT assay; assay type: functional, cell-based; summary of the method: as §1

| SMILES | IC90 (Hepacivirus hominis) | IC50 [4] | IC50 [7] | IC50 (SK-OV-3) | CC50 [1] | IC50 (NCI-H460) | IC50 (U-937) | IC50 (HL-60) | IC50 (K562) | EC50 [2] | selectivity ratio [3] | IC50 (SK-MEL-28) | IC50 (GOTO) | IC50 [5] | IC50 [6] | selectivity ratio (HCV NS3-4A protease) | IC50 (G-361) | IC50 (SF-268) | IC50 (NB1) |
| --- | --- | --- | --- | --- | --- | --- | --- | --- | --- | --- | --- | --- | --- | --- | --- | --- | --- | --- | --- |
| COc1c(C(=O)/C=C/Nc2ccncc2)c(O)c(OC)c2occc12 | 2310 nM | 986 nM | 4.8 µM | – | 435 µM | 0.0284 nM | 0.0263 nM | 0.0263 nM | 0.0263 nM | 0.01 nM | 1260 | 0.0281 nM | 0.0253 nM | 0.0255 nM | 0.0253 nM | 441 | 0.0263 nM | – | – |
| Nc1ccn([C@@H]2O[C@H](CO)[C@@H](O)C2(F)F)c(=O)n1 [GEMCITABINE HYDROCHLORIDE] | – | – | – | – | – | 2.13 nM | – | – | – | – | – | – | – | – | – | – | – | – | – |
| Nc1ccn([C@@H]2O[C@H](CO)[C@@H](O)[C@@H]2O)c(=O)n1 [CYTARABINE] | – | – | – | – | – | – | – | – | – | – | – | – | – | – | – | – | – | 7.68 nM | – |
| NCc1nc2ccccc2[nH]1 | 2120 nM | 876 nM | 5.1 µM | – | 451 µM | 0.032 nM | 0.0298 nM | 0.0291 nM | 0.0313 nM | 0.01 nM | 1760 | 0.0301 nM | 0.0263 nM | 0.0255 nM | 0.0269 nM | 515 | 0.0305 nM | – | – |
| COc1cccc2c1C(=O)c1c(O)c3c(c(O)c1C2=O)C[C@@](O)(C(=O)CO)C[C@@H]3O[C@H]1C[C@H](N)[C@H](O)[C@H](C)O1 [DOXORUBICIN] | – | – | – | 4.16 nM | – | – | 4.45 nM | – | 6.66 nM | – | – | – | 4.73 nM | – | – | – | – | – | 5.15 nM |
| COc1c(C(=O)C2=CN3C=CC=CC3N=C2)c(O)c(OC)c2occc12 (configuration not stated) | – | > 100000 nM | 16.3 µM | – | – | 0.0277 nM | 0.0298 nM | 0.0275 nM | 0.0446 nM | 0.03 nM | 23500 | 0.0305 nM | 0.0329 nM | 0.0277 nM | 0.0255 nM | – | 0.0481 nM | – | – |
| COc1c(C(=O)C2=CN3C(=CN=C2)Nc2ccccc23)c(O)cc2occc12 | – | > 100000 nM | 47.5 µM | – | – | 0.0255 nM | 0.0301 nM | 0.0305 nM | 0.0298 nM | 0.06 nM | 23500 | 0.0305 nM | 0.0291 nM | 0.0255 nM | 0.0284 nM | – | 0.0313 nM | – | – |
| CCCCCOC(=O)Nc1nc(=O)n([C@@H]2O[C@H](C)[C@@H](O)[C@H]2O)cc1F [CAPECITABINE] | – | – | – | – | – | – | – | – | – | – | – | – | – | 4.33 nM | – | – | – | – | – |
| CCNc1cccnc1N1CCN(C(=O)c2cc3cc(OC)ccc3[nH]2)CC1 [ATEVIRDINE MESYLATE] | – | – | – | – | – | – | – | – | – | 1 nM | – | – | – | – | – | – | – | – | – |

Continued, in another order:

| IC90 (Hepacivirus hominis) | IC50 [4] | IC50 [7] | SMILES | IC50 (SK-OV-3) | CC50 [1] | IC50 (NCI-H460) | IC50 (U-937) | IC50 (HL-60) | IC50 (K562) | EC50 [2] | selectivity ratio [3] | IC50 (SK-MEL-28) | IC50 (GOTO) | IC50 [5] | IC50 [6] | selectivity ratio (HCV NS3-4A protease) | IC50 (G-361) | IC50 (SF-268) | IC50 (NB1) |
| --- | --- | --- | --- | --- | --- | --- | --- | --- | --- | --- | --- | --- | --- | --- | --- | --- | --- | --- | --- |
| 1120 nM | 342 nM | 15.3 µM | COc1c(C(=O)C2=CN3C=CSC3N=C2)c(O)c(OC)c2occc12 (configuration not stated) | 3.28 nM | 127 µM | 0.0255 nM | 0.0284 nM | 0.0255 nM | 0.0446 nM | 0.04 nM | 22600 | 0.0284 nM | 0.0281 nM | 0.028 nM | 0.0284 nM | 371 | 0.0384 nM | – | – |
| – | > 100000 nM | 0.0003 µM | COc1c(C(=O)C2=CN3OC(C)=NC3N=C2)c(O)c(OC)c2occc12 (configuration not stated) | – | – | 0.0255 nM | 0.0329 nM | 0.0281 nM | 0.0284 nM | 0.04 nM | 7690 | 0.0338 nM | 0.0284 nM | 0.026 nM | 0.0281 nM | – | 0.0287 nM | – | – |
| – | > 100000 nM | 14.6 µM | COc1c(C(=O)C2=CN3C=CNC=C3N=C2)c(O)c(OC)c2occc12 | – | – | 0.0255 nM | 0.0284 nM | 0.0266 nM | 0.0321 nM | 0.09 nM | 20000 | 0.026 nM | 0.0258 nM | 0.0284 nM | 0.0373 nM | – | 0.0298 nM | – | – |
| 796 nM | 421 nM | 17.5 µM | COc1c2occc2c(OC)c2c(=O)c(C=O)coc12 | – | 234 µM | 0.0284 nM | 0.0291 nM | 0.0313 nM | 0.0258 nM | 0.02 nM | 32600 | 0.0266 nM | 0.0278 nM | 0.0255 nM | 0.0321 nM | 556 | 0.0263 nM | – | – |
| 1320 nM | 564 nM | 25.7 µM | COc1c(C(=O)c2cnc3nc4ccccc4n3c2)c(O)c(OC)c2occc12 | – | 234 µM | 0.0277 nM | 0.0272 nM | 0.026 nM | 0.0269 nM | 0.02 nM | 1.14e+06 | 0.0253 nM | 0.0278 nM | 0.0277 nM | 0.0472 nM | 415 | 0.0263 nM | – | – |
| 450 nM | 200 nM | – | CCC[C@H](NC(=O)[C@@H]1[C@H]2CCC[C@H]2CN1C(=O)[C@@H](NC(=O)[C@@H](NC(=O)c1cnccn1)C1CCCCC1)C(C)(C)C)C(=O)C(=O)NC1CC1 | – | 90 µM | – | – | – | – | – | – | – | – | – | – | 1200 | – | – | – |
| 955 nM | 444 nM | 9.44 µM | COc1c(C(=O)C2=CN3C(=CN=C2)Nc2ccccc23)c(O)c(OC)c2occc12 | – | 256 µM | 0.0255 nM | 0.0333 nM | 0.0325 nM | 0.0338 nM | 0.35 nM | 21700 | 0.0321 nM | 0.0329 nM | 0.0277 nM | 0.0333 nM | 577 | 0.0316 nM | – | – |
